Laboratory results published in ChEMBL document CHEMBL1138502, “Discovery and biological evaluation of novel cyanoguanidine P2X(7) antagonists with analgesic activity in a rat model of neuropathic pain” (J Med Chem, 2009).
Activity calls are given as the source filed them. The calls are words filed in the database; no cut-off is given here.

What was measured:
[1] = Selectivity for P2X7 receptor over potassium channel
[2] = tested on: Rattus norvegicus; test: Antiallodynic activity in rat L5-L6 spinal nerve ligation model of neuropathic pain assessed as inhibition of mechanical allodynia after chronic administration of vehicle twice daily for 4 days followed by acute dose of 100 umol/kg, po on day 5; assay type: functional; design: scale not given: the % may be the effect or the level left
Procedure, shortened: (§1)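 Rats with L5-L6 spinal nerve ligation (Chung model) received vehicle (5% DMSO/PEG) or compound at 100 µmol/kg orally twice a day for four days. On day 5, vehicle or compound was given orally 1 h before von Frey testing for mechanical allodynia. Results are % effect ± SEM, N = 6 per group, with P vs the respective vehicle group.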

[3] = tested on: Rattus norvegicus; test: Antiallodynic activity in rat L5-L6 spinal nerve ligation model of neuropathic pain assessed as inhibition of mechanical allodynia at 100 umol/kg, po single administration; assay type: functional; design: scale not given: the % may be the effect or the level left
Procedure, shortened: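 Chung-model rats (L5-L6 spinal nerve ligation) were given a single oral dose, with 5% DMSO/PEG as vehicle. Mechanical allodynia was read by von Frey testing and expressed as % effect ± SEM, N = 6 per group, compared with vehicle.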

[4] = tested on: Rattus norvegicus; test: Antiallodynic activity in rat L5-L6 spinal nerve ligation model of neuropathic pain assessed as inhibition of mechanical allodynia at 100 umol/kg, po administered twice daily for 4 days once on day 5; assay type: functional; design: scale not given: the % may be the effect or the level left; procedure, shortened: as §1
[5] = molecular target: T1, P2X purinoceptor 4 (Homo sapiens) (UniProt Q99571); test: Activity at P2X4 receptor up to 10 uM
T1 sequence (whole entry): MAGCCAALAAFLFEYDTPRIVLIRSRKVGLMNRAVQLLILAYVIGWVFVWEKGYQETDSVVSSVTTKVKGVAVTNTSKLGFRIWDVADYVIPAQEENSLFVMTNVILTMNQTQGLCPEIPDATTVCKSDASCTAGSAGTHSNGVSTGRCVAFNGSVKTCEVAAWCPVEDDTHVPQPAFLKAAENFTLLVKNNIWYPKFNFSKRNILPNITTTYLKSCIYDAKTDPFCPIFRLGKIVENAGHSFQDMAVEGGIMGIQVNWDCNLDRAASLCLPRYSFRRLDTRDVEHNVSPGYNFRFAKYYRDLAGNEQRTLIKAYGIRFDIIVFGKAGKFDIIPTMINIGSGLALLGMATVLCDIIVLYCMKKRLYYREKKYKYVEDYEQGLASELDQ

[6] = molecular target: T2, P2X purinoceptor 3 (Homo sapiens) (UniProt P56373); test: Activity at P2X3 receptor up to 10 uM
T2 sequence (whole entry): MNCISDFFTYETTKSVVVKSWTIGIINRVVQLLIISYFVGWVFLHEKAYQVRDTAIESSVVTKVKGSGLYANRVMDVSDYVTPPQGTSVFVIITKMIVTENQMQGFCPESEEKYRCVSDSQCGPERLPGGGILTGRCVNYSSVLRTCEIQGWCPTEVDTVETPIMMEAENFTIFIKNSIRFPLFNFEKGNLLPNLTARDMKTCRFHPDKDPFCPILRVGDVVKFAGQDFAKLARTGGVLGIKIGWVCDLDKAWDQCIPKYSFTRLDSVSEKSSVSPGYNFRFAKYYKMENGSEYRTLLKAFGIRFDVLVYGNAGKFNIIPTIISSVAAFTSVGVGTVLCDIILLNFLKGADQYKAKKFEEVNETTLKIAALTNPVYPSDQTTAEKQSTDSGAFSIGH

[7] = tested on: Rattus norvegicus; test: Antinociceptive activity in ip dosed rat L5-L6 spinal nerve ligation model of neuropathic pain assessed as reduction in tactile allodynia; assay type: functional; design: Activity: scale not given: the % may be the effect or the level left; settings: for ED50: Rattus norvegicus, Spinal nerve, ip
Procedure, shortened: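 Intraperitoneal dosing in rats with L5-L6 spinal nerve ligation (Chung model). Tactile allodynia was measured by von Frey testing. ED50 in µmol/kg and maximum efficacy (%) are the mean of six animals.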

[8] = molecular target: P2Y purinoceptor 2 (Homo sapiens) (UniProt P41231); test: Activity at P2Y2 receptor up to 10 uM
[9] = Oral bioavailability in rat; assay type: ADME, organism-based; settings: in vivo
[10] = Bioavailability in rat at 10 umol/kg, ip; assay type: ADME, organism-based; settings: in vivo
[11] = molecular target: T3, P2X purinoceptor 7 (Homo sapiens, UniProt Q99572); test: Antagonist activity at human cloned P2X7 receptor expressed in HEK293 cells assessed as inhibition of calcium flux by FLIPR assay; assay type: functional, cell-based
T3 sequence (Q99572 whole entry): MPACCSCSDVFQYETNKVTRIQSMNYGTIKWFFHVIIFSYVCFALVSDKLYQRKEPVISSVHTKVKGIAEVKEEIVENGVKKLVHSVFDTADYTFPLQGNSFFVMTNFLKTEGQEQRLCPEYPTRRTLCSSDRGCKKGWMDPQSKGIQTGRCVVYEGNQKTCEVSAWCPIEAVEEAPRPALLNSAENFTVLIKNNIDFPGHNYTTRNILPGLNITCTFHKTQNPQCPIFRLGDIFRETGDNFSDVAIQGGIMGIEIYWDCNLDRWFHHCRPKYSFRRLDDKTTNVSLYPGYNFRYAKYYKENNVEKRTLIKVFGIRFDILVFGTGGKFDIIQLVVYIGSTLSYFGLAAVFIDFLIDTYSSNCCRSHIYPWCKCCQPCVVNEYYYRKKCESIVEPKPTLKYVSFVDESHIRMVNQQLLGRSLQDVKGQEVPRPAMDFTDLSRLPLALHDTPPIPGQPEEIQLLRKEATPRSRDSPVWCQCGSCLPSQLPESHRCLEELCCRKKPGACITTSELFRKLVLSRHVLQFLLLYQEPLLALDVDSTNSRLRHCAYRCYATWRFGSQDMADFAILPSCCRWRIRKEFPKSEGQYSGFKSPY
Procedure, shortened: (§2)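 Calcium influx read on a fluorometric imaging plate reader with Fluo-4 as the calcium-sensing dye. The P2X7 agonist was benzoylbenzoic ATP (BzATP). pIC50 values are the mean of two experiments unless otherwise indicated; some values are the mean of more than two experiments, with standard deviation shown.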

[12] = molecular target: T4, P2X purinoceptor 7 (Rattus norvegicus, UniProt Q64663); test: Antagonist activity at rat cloned P2X7 receptor expressed in HEK293 cells assessed as inhibition of calcium flux by FLIPR assay; assay type: functional, cell-based; procedure, shortened: as §2
T4 sequence (Q64663 whole entry): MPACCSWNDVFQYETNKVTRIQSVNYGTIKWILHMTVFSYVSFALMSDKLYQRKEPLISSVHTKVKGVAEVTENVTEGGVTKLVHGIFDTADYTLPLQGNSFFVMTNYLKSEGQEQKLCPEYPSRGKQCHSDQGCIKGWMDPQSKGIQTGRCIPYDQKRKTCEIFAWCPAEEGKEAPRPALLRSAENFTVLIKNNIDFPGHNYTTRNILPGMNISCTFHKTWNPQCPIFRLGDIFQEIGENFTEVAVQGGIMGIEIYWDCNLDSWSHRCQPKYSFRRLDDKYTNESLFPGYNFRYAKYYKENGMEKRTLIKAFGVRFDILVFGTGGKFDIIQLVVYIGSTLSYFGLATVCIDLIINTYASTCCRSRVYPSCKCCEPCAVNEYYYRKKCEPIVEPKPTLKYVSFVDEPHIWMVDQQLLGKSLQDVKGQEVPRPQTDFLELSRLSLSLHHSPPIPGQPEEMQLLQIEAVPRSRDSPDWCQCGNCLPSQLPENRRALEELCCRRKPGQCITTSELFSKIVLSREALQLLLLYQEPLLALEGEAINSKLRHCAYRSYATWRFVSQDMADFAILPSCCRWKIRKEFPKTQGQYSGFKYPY

Chain of P2Y purinoceptor 2 (Homo sapiens) (P41231 whole entry): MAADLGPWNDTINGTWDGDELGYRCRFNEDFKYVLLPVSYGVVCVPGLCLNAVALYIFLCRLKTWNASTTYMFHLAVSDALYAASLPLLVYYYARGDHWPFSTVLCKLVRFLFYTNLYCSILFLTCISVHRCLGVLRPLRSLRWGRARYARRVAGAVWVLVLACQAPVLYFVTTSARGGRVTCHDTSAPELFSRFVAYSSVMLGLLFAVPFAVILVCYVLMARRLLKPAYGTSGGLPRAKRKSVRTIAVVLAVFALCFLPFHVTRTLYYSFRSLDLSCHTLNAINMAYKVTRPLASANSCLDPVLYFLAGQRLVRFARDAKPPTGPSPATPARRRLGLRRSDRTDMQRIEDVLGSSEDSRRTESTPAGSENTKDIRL

| SMILES | Activity [5] | Activity [6] | Activity [7] | ED50 [7] | Activity [8] | other results |
| --- | --- | --- | --- | --- | --- | --- |
| CC(Cl)(Cl)C(NC(=O)c1ccc(Cl)cc1)N/C(=N/C#N)Nc1cccnc1Cl (centres undefined) |  |  |  |  |  | Selectivity ratio [1]: 100 |
| Cc1ncccc1N/C(=N\C#N)NC(NC(=O)Cc1ccc(Cl)cc1)C(C)(C)C (centres undefined) | inactive | inactive | 82% | 38 µmol/kg | inactive | Activity [2]: 44%; Activity [3]: 45%; Activity [4]: 61% |
| Cc1ncccc1NC(=NC(NC(=O)Cc1ccc(Cl)cc1)C(C)(C)C)NC#N (centres undefined) |  |  |  |  |  | bioavailability [9]: 36%; bioavailability [10]: 54%; IC50 [11]: 0.0316 µM; IC50 [12]: 0.0398 µM |
| COc1ncccc1N/C(=N\C#N)NC(NC(=O)c1ccc(Cl)cc1)C(C)(Cl)Cl (centres undefined) |  |  |  |  |  | Selectivity ratio [1]: 100 |
| COc1ccc(CC(=O)NC(N/C(=N/C#N)Nc2ccccc2C)C(C)(C)C)cc1OC (stereo in doubt; 13) | inactive | inactive | 59% | 77 µmol/kg | inactive |  |
| COc1ccc(CC(=O)NC(N/C(=N/C#N)Nc2cc(C)ccc2C)C(C)(C)C)cc1OC (centres undefined) | inactive | inactive |  |  | inactive |  |
| COc1ccc(CC(=O)NC(N/C(=N/C#N)Nc2cccc3ncccc23)C(C)(C)C)cc1OC (centres undefined) | inactive | inactive | 65% | 41 µmol/kg | inactive | bioavailability [10]: 79%; IC50 [11]: 0.0398 µM |
